In ChEMBL document CHEMBL1124779, “Synthesis and antitumor activity of 1-[[(dialkylamino)alkyl]amino]-4-methyl-5H-pyrido[4,3-b]benzo[e]- and -benzo[g])indoles. A new class of antineoplastic agents” (1990):
Values after ≈ are worked out from the molar mass of the structure shown. Values joined by “and” are separate entries in the source; they are usually repeats but may differ in a detail not shown here. Identical values can stand only once.

What was measured:
[1] = test system: L1210; assay: In vivo T/C (survival time treated/survival time control x 100) was determined against L1210 leukemia cells at 20 mg/Kg; assay type: functional, Mus musculus
Summary of the method: (§1)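 B6D2 F1 mice, at least five per group, were inoculated ip on day 0 with 10^5 viable L1210 cells (25 mL/kg). Compounds were dissolved in distilled water and given ip (25 mL/kg) on days 1–4. Deaths were checked daily, with necropsy to separate tumor from toxic death. T/C×100 was median survival of treated over controls. Mice surviving over 50 days counted as cured and were excluded from the median.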

[2] = test system: L1210; assay: Tested for cytotoxicity in the multiple tumor disk diffusion soft agar assay at the dose of 15 ug/disk against leukemia L1210; range is 0-450; assay type: functional, Mus musculus
Summary of the method: (§2)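 Soft agar disk diffusion: bottom layer 0.8% noble agar, top layer 0.47% noble agar, both in 1:1 CMRL-Fischer medium with 11% horse serum. Top layer seeded with 5×10^3 L1210 cells or 10^6 solid tumor cells (C38, PO3). Drug applied on a dried 6-mm filter-paper disk. Incubation 7-11 days. Inhibition zone measured by inverted microscope, in units (1 unit = 30 μm).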

[3] = test system: L1210; assay: Cytotoxicity in the multiple tumor disk diffusion soft agar assay at the dose of 15 ug/disk against leukemia L1210; assay type: functional, Mus musculus; summary of the method: as §2
[4] = test system: P388; assay: In vivo T/C (survival time treated/survival time control x 100) was determined against P388 leukemia cells at 20 mg/Kg; assay type: functional, Mus musculus
Summary of the method: (§3)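 B6D2 F1 mice, at least five per group, were inoculated ip on day 0 with 10^6 viable P388 cells (25 mL/kg). Compounds were dissolved in distilled water and given ip (25 mL/kg) daily on days 1–4. Mortality was checked daily, with necropsy of dead animals. T/C×100 was median survival, treated versus control. Survivors beyond 50 days counted as cured and were excluded from the median.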

[5] = test system: P388; assay: In vitro cytotoxicity was determined against P388 leukemia cells; assay type: functional; settings: Mus musculus, read-out: ID50 (the source's name)
Summary of the method: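 P388 cells in exponential growth, RPMI 1640 with 2 mM glutamine, 10 μM 2-mercaptoethanol and 10% FCS, 5% CO2, 37 °C. Cells at 10^5 cells/mL. Drugs in distilled water added on day 0. Cells counted by Coulter counter after 96 h. ID50 (μg/mL, 50% inhibition of proliferation) estimated by regression of concentration/response data.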

[6] = Cytotoxicity in the multiple tumor disk diffusion soft agar assay at the dose of 15 ug/disk against solid tumor C38.; assay type: functional, Mus musculus; summary of the method: as §2
[7] = Tested for cytotoxicity in the multiple tumor disk diffusion soft agar assay at the dose of 15 ug/disk against solid tumor PO3; range is 350-450; assay type: functional, Mus musculus; summary of the method: as §2
[8] = test system: Mus musculus; assay: In vivo total number of survivors was determined against P388 leukemia cells out of 5 mouse at 50 day; assay type: functional; summary of the method: as §3
[9] = test system: L1210; assay: In vivo T/C (survival time treated/survival time control x 100) was determined against L1210 leukemia cells at 10 mg/Kg; assay type: functional, Mus musculus; summary of the method: as §1
[10] = test system: L1210; assay: Tested for cytotoxicity in the multiple tumor disk diffusion soft agar assay at the dose of 15 ug/disk against leukemia L1210; range is 450-650; assay type: functional, Mus musculus; summary of the method: as §2
[11] = test system: P388; assay: In vivo T/C (survival time treated/survival time control x 100) was determined against P388 leukemia cells at 10 mg/Kg; assay type: functional, Mus musculus; summary of the method: as §3
[12] = Cytotoxicity in the multiple tumor disk diffusion soft agar assay at the dose of 15 ug/disk against solid tumor PO3; assay type: functional, Mus musculus; summary of the method: as §2
[13] = test system: L1210; assay: Tested for cytotoxicity in the multiple tumor disk diffusion soft agar assay at the dose of 15 ug/disk against leukemia L1210; assay type: functional, Mus musculus; summary of the method: as §2
[14] = test system: P388; assay: In vivo T/C (survival time treated/survival time control x 100) was determined against P388 leukemia cells at 40 mg/Kg; assay type: functional, Mus musculus; summary of the method: as §3
[15] = test system: P388; assay: In vivo T/C (survival time treated/survival time control x 100) was determined against P388 leukemia cells at 5.0 mg/Kg; assay type: functional, Mus musculus; summary of the method: as §3
[16] = test system: L1210; assay: Tested for cytotoxicity in the multiple tumor disk diffusion soft agar assay at the dose of 15 ug/disk against leukemia L1210; range is 300-375; assay type: functional, Mus musculus; summary of the method: as §2
[17] = Tested for cytotoxicity in the multiple tumor disk diffusion soft agar assay at the dose of 15 ug/disk against solid tumor C38; assay type: functional, Mus musculus; summary of the method: as §2
[18] = Tested for cytotoxicity in the multiple tumor disk diffusion soft agar assay at the dose of 15 ug/disk against solid tumor PO3; assay type: functional, Mus musculus; summary of the method: as §2

Row | Compound | Cytotoxicity [3] | T/C x100 [4] | IC50 [5] [µg/mL] | Cytotoxicity [6] [U] | Cytotoxicity [12] [U] | also measured
1 | Cc1cnc(NCCCN(C)C)c2c3c4ccc(O)cc4ccc3n(C)c12 | 350 U | 243 | 0.015 (≈ 0.0414 µM) | 750 |  | T/C x100 [1]: 127; Cytotoxicity [2]: 0 U; Cytotoxicity [7]: 350 U; Survivors [8]: 1
2 | CCN(CC)CCCNc1ncc(C)c2[nH]c3ccc4cc(O)ccc4c3c12 | 475 U |  | 0.05 (≈ 0.133 µM) | 625 | 900 | T/C x100 [9]: 149; Cytotoxicity [10]: 450 U; T/C x100 [11]: 215
3 | CCN(CC)CCCNc1[nH]cc(C)c2nc3c(ccc4cc(OC)ccc43)c1-2 | 200 U |  | 0.5 (≈ 1.28 µM) | 285 | 200 | Cytotoxicity [13]: 325 U; T/C x100 [14]: 131
4 | Cc1cnc(NCCCN(C)C)c2c3cc(O)ccc3n(C)c12 |  |  |  |  |  | T/C x100 [15]: 128
5 | CCN(CC)CCCNc1[nH]cc(C)c2nc3c(ccc4ccccc43)c1-2 | 500 U |  | 0.75 (≈ 2.08 µM) | 460 | 200 | Cytotoxicity [16]: 300 U; T/C x100 [11]: 102
6 | COc1cccc2c1ccc1c2[nH]c2c(C)cnc(NCCCN(C)C)c21 | 280 U | 121 | 0.15 (≈ 0.414 µM) |  | 225 | 
7 | COc1ccc2c(ccc3[nH]c4c(C)cnc(NCCCN(C)C)c4c32)c1 | 750 U and 350 U |  | 0.75 (≈ 2.07 µM) |  |  | T/C x100 [1]: 127; Cytotoxicity [17]: 800 U and 450 U; Cytotoxicity [18]: 630 U and 300 U
8 | CCN(CC)CCCNc1ncc(C)c2c1c1ccc3cc(O)ccc3c1n2C | 300 U | 124 | 0.1 (≈ 0.256 µM) | 325 | 350 | Cytotoxicity [13]: 400 U
